Laboratory results as given in ChEMBL document CHEMBL1128434, “Gonadotropin-releasing hormone antagonists: novel members of the azaline B family” (1995).
One block for each compound: values may come before it.

What was measured:
Rattus norvegicus [1] = species: Rattus norvegicus; assay: Effect in the anti ovulatory assay (AOA) in rats expressed as no. of rats ovulating/No of rats treated at 10 mg; 1/6; format: functional
[2] = target: T1, Gonadotropin-releasing hormone receptor (Rattus norvegicus) (UniProt P30969); assay: In vitro potency to inhibit GnRH-mediated LH secretion by cultured pituitary cells relative to [Ac-delta-Pro1,DFpa2,DTrp36]GnRH.; format: functional, cell-based; details: Pituitary gland cell
T1 sequence (whole entry): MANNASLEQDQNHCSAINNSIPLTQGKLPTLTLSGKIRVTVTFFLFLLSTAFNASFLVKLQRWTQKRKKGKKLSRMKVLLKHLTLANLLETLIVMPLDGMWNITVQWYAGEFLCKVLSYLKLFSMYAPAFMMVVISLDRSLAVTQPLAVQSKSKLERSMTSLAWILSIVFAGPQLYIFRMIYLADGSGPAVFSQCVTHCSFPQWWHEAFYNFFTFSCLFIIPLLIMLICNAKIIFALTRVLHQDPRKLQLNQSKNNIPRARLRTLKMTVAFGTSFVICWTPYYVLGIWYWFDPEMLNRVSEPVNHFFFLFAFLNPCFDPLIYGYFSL
How it was run: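 Dispersed rat pituitary cells in culture; antagonist inhibition of GnRH-stimulated LH secretion. Potency expressed relative to standard antagonist [Ac-Δ3Pro1,D4FPhe2,DTrp3,6]GnRH taken as 1.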

Rattus norvegicus [3] = species: Rattus norvegicus; assay: Effect in the anti ovulatory assay (AOA) in rats expressed as no. of rats ovulating/No of rats treated at 2.5 mg; 3/7; format: functional
Rattus norvegicus [4] = species: Rattus norvegicus; assay: Effect in the anti ovulatory assay (AOA) in rats expressed as no. of rats ovulating/No of rats treated at 0.5 mg; 8/8; format: functional
Rattus norvegicus [5] = species: Rattus norvegicus; assay: Effect in the anti ovulatory assay (AOA) in rats expressed as no. of rats ovulating/No of rats treated at 1.0 mg; 4/8; format: functional
[6] = target: T1, Gonadotropin-releasing hormone receptor (Rattus norvegicus); assay: Duration of action measured using castrated male rat assay to inhibit luteinizing hormone release.; fully active at 72 hr; format: functional
Rattus norvegicus [7] = species: Rattus norvegicus; assay: Effect in the anti ovulatory assay (AOA) in rats expressed as no. of rats ovulating/No of rats treated at 1.0 mg; 3/9; format: functional
[8] = target: T1, Gonadotropin-releasing hormone receptor (Rattus norvegicus); assay: Effect in the anti ovulatory assay (AOA) in rats expressed as no. of rats ovulating/No of rats treated at 2.5 mg; 0/8; format: functional
Rattus norvegicus [9] = species: Rattus norvegicus; assay: Effect in the anti ovulatory assay (AOA) in rats expressed as no. of rats ovulating/No of rats treated at 25 mg; 2/8; format: functional
Rattus norvegicus [10] = species: Rattus norvegicus; assay: Effect in the anti ovulatory assay (AOA) in rats expressed as no. of rats ovulating/No of rats treated at 100 mg; 0/4; format: functional
Rattus norvegicus [11] = species: Rattus norvegicus; assay: Effect in the anti ovulatory assay (AOA) in rats expressed as no. of rats ovulating/No of rats treated at 50 mg; 4/4; format: functional
Rattus norvegicus [12] = species: Rattus norvegicus; assay: Effect in the anti ovulatory assay (AOA) in rats expressed as no. of rats ovulating/No of rats treated at 1.0 mg; 5/5; format: functional
Rattus norvegicus [13] = species: Rattus norvegicus; assay: Effect in the anti ovulatory assay (AOA) in rats expressed as no. of rats ovulating/No of rats treated at 2.5 mg; 4/8; format: functional
Rattus norvegicus [14] = species: Rattus norvegicus; assay: Duration of action measured using castrated male rat assay to inhibit luteinizing hormone release.; fully active at 48 hr but not at 72 hr; format: functional
Rattus norvegicus [15] = species: Rattus norvegicus; assay: Effect in the anti ovulatory assay (AOA) in rats expressed as no. of rats ovulating/No of rats treated at 1.0 mg; 6/6; format: functional
Rattus norvegicus [16] = species: Rattus norvegicus; assay: Effect in the anti ovulatory assay (AOA) in rats expressed as no. of rats ovulating/No of rats treated at 2.5 mg; 0/9; format: functional

Compound: CC(=O)N[C@H](Cc1ccc(N)cc1)C(=O)N[C@H](Cc1ccc(Cl)cc1)C(=O)N[C@H](Cc1cccnc1)C(=O)N[C@@H](CO)C(=O)N[C@@H](Cc1ccc(Nc2n[nH]c(N)n2)cc1)C(=O)N[C@H](Cc1ccc(Nc2n[nH]c(N)n2)cc1)C(=O)N[C@@H](CC(C)C)C(=O)N[C@@H](CCCCNC(C)C)C(=O)N1CCC[C@H]1C(=O)N[C@H](C)N
No. of rats ovulated (Rattus norvegicus [1]): 1

Relative potency [2]: 1.1
Compound: CC(=O)N[C@H](Cc1ccc2ccccc2c1)C(=O)N[C@H](Cc1ccc(Cl)cc1)C(=O)N[C@H](Cc1cccnc1)C(=O)N[C@@H](CO)C(=O)N[C@@H](Cc1ccc(Nc2n[nH]c(N)n2)cc1)C(=O)N[C@H](Cc1ccc(Nc2n[nH]c(N)n2)cc1)C(=O)N[C@@H](CC(C)C)C(=O)N[C@@H](Cc1ccc(CNC(C)C)cc1)C(=O)N1CCC[C@H]1C(=O)N[C@H](C)N
No. of rats ovulated (Rattus norvegicus [3]): 3

Compound: CC(=O)N[C@H](Cc1ccc2ccccc2c1)C(=O)N[C@H](Cc1ccc(Cl)cc1)C(=O)N[C@H](Cc1cccnc1)C(=O)N[C@@H](CO)C(=O)N[C@@H](Cc1ccc(NC(=O)c2cnccn2)cc1)C(=O)N[C@H](Cc1ccc(NC(=O)c2cnccn2)cc1)C(=O)N[C@@H](CC(C)C)C(=O)N[C@@H](CCCCNC(C)C)C(=O)N1CCC[C@H]1C(=O)N[C@H](C)N
No. of rats ovulated (Rattus norvegicus [4]): 8
No. of rats ovulated (Rattus norvegicus [5]): 4

Duration of action [6]: 72 h
No. of rats ovulated [8]: 0
Compound: CC(=O)N[C@H](Cc1ccc2ccccc2c1)C(=O)N[C@H](Cc1ccc(Cl)cc1)C(=O)N[C@H](Cc1cccnc1)C(=O)N[C@@H](CO)C(=O)N[C@@H](Cc1ccc(NC=O)cc1)C(=O)N[C@H](Cc1ccc(NC=O)cc1)C(=O)N[C@@H](CC(C)C)C(=O)N[C@@H](CCCCNC(C)C)C(=O)N1CCC[C@H]1C(=O)N[C@H](C)N
No. of rats ovulated (Rattus norvegicus [7]): 3

Compound: CC[C@H](C)[C@H](NC(=O)[C@H](CC(C)C)NC(=O)[C@@H](Cc1ccc(Nc2n[nH]c(N)n2)cc1)NC(=O)[C@H](Cc1ccc(Nc2n[nH]c(N)n2)cc1)N(C)C(=O)[C@H](CO)NC(=O)[C@@H](Cc1cccnc1)NC(=O)[C@@H](Cc1ccc(Cl)cc1)NC(=O)[C@@H](Cc1ccc2ccccc2c1)NC(C)=O)C(=O)N1CCC[C@H]1C(=O)N[C@H](C)N
No. of rats ovulated (Rattus norvegicus [9]): 2
No. of rats ovulated (Rattus norvegicus [10]): 0

Relative potency [2]: 0.1
Compound: CC(=O)N[C@H](Cc1ccc2ccccc2c1)C(=O)N[C@H](Cc1ccc(Cl)cc1)C(=O)N[C@H](Cc1cccnc1)C(=O)N[C@@H](CO)C(=O)N[C@@H](Cc1ccc(NC(=O)Nc2ccccc2Cl)cc1)C(=O)N[C@H](Cc1ccc(NC(=O)Nc2ccccc2Cl)cc1)C(=O)N[C@@H](CC(C)C)C(=O)N[C@@H](CCCCNC(C)C)C(=O)N1CCC[C@H]1C(=O)N[C@H](C)N
No. of rats ovulated (Rattus norvegicus [11]): 4

Compound: CC(=O)N[C@H](Cc1ccc2ccccc2c1)C(=O)N[C@H](Cc1ccc(Cl)cc1)C(=O)N[C@H](Cc1cccnc1)C(=O)N[C@@H](CO)C(=O)N[C@@H](Cc1ccc(NC(=O)CCl)cc1)C(=O)N[C@H](Cc1ccc(NC(=O)CCl)cc1)C(=O)N[C@@H](CC(C)C)C(=O)N[C@@H](CCCCNC(C)C)C(=O)N1CCC[C@H]1C(=O)N[C@H](C)N
No. of rats ovulated (Rattus norvegicus [12]): 5
No. of rats ovulated (Rattus norvegicus [13]): 4

Compound: CC(=O)N[C@H](Cc1ccc2ccccc2c1)C(=O)N[C@H](Cc1ccc(Cl)cc1)C(=O)N[C@H](Cc1cccnc1)C(=O)N[C@@H](CO)C(=O)N[C@@H](Cc1ccc(Nc2n[nH]c(N)n2)cc1)C(=O)N[C@H](Cc1ccc(Nc2n[nH]c(N)n2)cc1)C(=O)N[C@@H](Cc1ccccc1)C(=O)N[C@@H](CCCCNC(C)C)C(=O)N1CCC[C@H]1C(=O)N[C@H](C)N
Duration of action (Rattus norvegicus [14]): Intermediate
No. of rats ovulated (Rattus norvegicus [15]): 6
No. of rats ovulated (Rattus norvegicus [16]): 0
